Data reported in ChEMBL document CHEMBL3046812, “Synthesis, fungicidal activity, and 3D-QSAR of pyridazinone-substituted 1,3,4-oxadiazoles and 1,3,4-thiadiazoles” (2002).

Test system: Puccinia recondita
Assay: Antifungal activity against Puccinia recondita infected wheat leaves after 10 days relative to triadimefon
Format: functional
Method in brief: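 Wheat leaves inoculated with Puccinia recondita uredospores mixed 1:10 with talcum powder, held 24 h in a moist chamber, then sprayed once dry with 0.001 M compound solutions in water/DMF (5:1, with Sorpal-144). Plants kept in greenhouse; percent disease control versus untreated pots scored 10 days after treatment. Three replicates; triadimefon reference tested at 100 ppm under identical conditions.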

SMILES	inhibition (INH) [%]
Cc1ccc(-n2nc(-c3nnc(Nc4cccc(C(F)(F)F)c4)o3)c(=O)cc2C)c(C)c1	0.7
Cc1cc(=O)c(-c2nnc(Nc3cccc(C(F)(F)F)c3)s2)nn1-c1c(Cl)cccc1Cl	0.5
Cc1cc(=O)c(-c2nnc(Nc3cccc(C(F)(F)F)c3)s2)nn1-c1cc(Cl)c(Cl)cc1Cl	0.7
Cc1cc(=O)c(-c2nnc(Nc3ccccc3F)s2)nn1-c1ccc(Cl)cc1	0.5
Cc1cc(=O)c(-c2nnc(Nc3ccccc3)s2)nn1-c1ccc(Cl)cc1Cl	0.2
Cc1cc(=O)c(-c2nnc(Nc3ccccc3F)o2)nn1-c1ccccc1Cl	0.8
Cc1cc(=O)c(-c2nnc(Nc3ccccc3F)s2)nn1-c1c(Cl)cccc1Cl	0.3
Cc1cc(=O)c(-c2nnc(Nc3ccccc3F)s2)nn1-c1ccc(Cl)cc1Cl	0.8
Cc1ccc(-n2nc(-c3nnc(Nc4ccccc4F)o3)c(=O)cc2C)c(C)c1	0.8
Cc1cc(=O)c(-c2nnc(Nc3cccc(C(F)(F)F)c3)s2)nn1-c1ccccc1Cl	0.7
Cc1ccc(-n2nc(-c3nnc(Nc4cccc(C(F)(F)F)c4)s3)c(=O)cc2C)c(C)c1	0.9
Cc1cc(=O)c(-c2nnc(Nc3cccc(C(F)(F)F)c3)s2)nn1-c1ccc(Cl)cc1Cl	0.9
Cc1cc(=O)c(-c2nnc(Nc3cccc(C(F)(F)F)c3)o2)nn1-c1ccccc1Cl	0.9
Cc1cc(=O)c(-c2nnc(Nc3cccc(C(F)(F)F)c3)s2)nn1-c1ccccc1	0.6
COc1ccc(Nc2nnc(-c3nn(-c4ccc(Cl)cc4)c(C)cc3=O)o2)cc1	0.8
Cc1cc(=O)c(-c2nnc(Nc3ccccc3F)o2)nn1-c1cc(Cl)c(Cl)cc1Cl	0.9
Cc1cc(=O)c(-c2nnc(Nc3ccccc3)o2)nn1-c1ccccc1Cl	0.1
Cc1cc(=O)c(-c2nnc(Nc3ccccc3)s2)nn1-c1ccccc1Cl	0.1
Cc1cc(=O)c(-c2nnc(Nc3cccc(C(F)(F)F)c3)o2)nn1-c1ccc(Cl)cc1	0.9
Cc1cc(=O)c(-c2nnc(Nc3ccccc3F)s2)nn1-c1cc(Cl)c(Cl)cc1Cl	0.6
Cc1ccc(-n2nc(-c3nnc(Nc4ccccc4F)s3)c(=O)cc2C)c(C)c1	0.9
Cc1cc(=O)c(-c2nnc(Nc3cccc(C(F)(F)F)c3)s2)nn1-c1ccc(Cl)cc1	0.6
Cc1cc(=O)c(-c2nnc(Nc3ccccc3F)o2)nn1-c1c(Cl)cccc1Cl	0.8
Cc1cc(=O)c(-c2nnc(Nc3ccccc3F)o2)nn1-c1ccccc1	0.9
Cc1cc(=O)c(-c2nnc(Nc3ccccc3F)s2)nn1-c1ccccc1Cl	0.1
Cc1cc(=O)c(-c2nnc(Nc3ccccc3F)s2)nn1-c1ccccc1	0.5
Cc1cc(=O)c(-c2nnc(Nc3ccccc3F)o2)nn1-c1ccc(Cl)cc1	0.7
